Experimental data from different studies.
Each line is one published result; the experiments were not run side by side.
Cell line: 786-0
Read-out: cell growth or viability

Structure (SMILES) | technique | tested at | time | measurement | value
COc1cc(-c2ccc(-c3ccc(C(=N)N)nc3)s2)cc(OC)c1OC | – | – | – | GI50 | 2.12 µM
COc1ccc(C(=O)/C=C/c2ccccc2Br)cc1S(N)(=O)=O | SRB | – | 48 h | GI50 | 1.8 µM
CC1=CC(=O)C(C(C)C)=CC1=O | CCK-8 | – | 48 h | IC50 | 43 µM
S=C([S][Au-][P+](CCCCCC[P+]([Au-][S]C(=S)n1cccn1)(c1ccccc1)c1ccccc1)(c1ccccc1)c1ccccc1)n1cccn1 | – | – | – | GI50 | 9.8 µM
COc1ccc(-c2ccc(-c3ccc(C(=N)N)nc3)s2)cc1Cl | – | – | – | GI50 | 2 µM
CCCc1c(Sc2ccc(C(=O)N[C@@H](CCC(=O)O)C(=O)O)cc2)[nH]c2nc(N)nc(N)c12 | – | – | – | GI50 | ≤ 0.01 µM
COc1ccc(C(=O)/C=C/c2cc3c(cc2Br)OCO3)cc1S(N)(=O)=O | SRB | 10 µM | – | inhibition | 140%
COc1cccc(Oc2ccccc2NC(=O)CNC(=O)c2cccc3ccccc23)c1 | SRB | – | 48 h | GI50 | 0.49 µM
CC(=O)O[C@H]1C(=O)[C@@]2(C)[C@H]([C@H](OC(=O)c3ccccc3)[C@]3(O)C[C@H](OC(=O)[C@H](O)[C@@H](NC(=O)c4ccccc4)c4ccccc4)C(C)=C1C3(C)C)[C@]1(OC(C)=O)CO[C@@H]1C[C@@H]2O | – | – | 110 h | IC50 | 0.005 µM
Cc1cc(C)n(C(=S)[S][Au][PH](CCCCCC[PH]([Au][S]C(=S)n2nc(C)cc2C)(c2ccccc2)c2ccccc2)(c2ccccc2)c2ccccc2)n1 | – | – | – | GI50 | 3.1 µM
CC(C)c1c(Sc2ccc(C(=O)N[C@@H](CCC(=O)O)C(=O)O)cc2)[nH]c2nc(N)nc(N)c12 | – | – | – | GI50 | 5.58 µM
